Assays:
[1] = Drug metabolism in human liver microsome at 10 uM after 30 mins by LC-MS analysis; format: ADME; details: liver microsomes, read-out: Drug metabolism
[2] = Drug metabolism in mouse liver microsome at 10 uM after 30 mins by LC-MS analysis; format: ADME; details: liver microsomes, read-out: Drug metabolism
[3] = cells; format: cell-based; details: Homo sapiens, 7dF3
[4] = Apparent permeability in human Caco2 cells after 2 hrs by LC-MS/MS analysis; format: ADME, cell-based, Caco-2; details: caco-2, 2 h
[5] = Clearance in NMRI mouse at 0.2 mg/kg, iv; format: ADME, organism-based; design: dose 0.2 mg/kg, route intravenous; details: in vivo
Method in brief: (§1)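 Female NMRI mice (n = 5) given a single iv bolus (0.2 mg/kg per compound) or oral gavage (0.5 mg/kg per compound) as a cassette, in DMSO/PEG 200/water. Serial retro-orbital blood was drawn under isoflurane from 3 animals per route at 0.1 (iv), 0.25 (po), 0.5, 1, 2, 4 and 6 h. Plasma was quantified by LC–MS/MS.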

[6] = Volume of distribution at steady state in NMRI mouse at 0.2 mg/kg, iv; format: ADME, organism-based; design: dose 0.2 mg/kg, route intravenous; details: in vivo, read-out: Vdss; method in brief: as §1
[7] = Tmax in NMRI mouse at 0.2 mg/kg, iv; format: ADME, organism-based; design: dose 0.2 mg/kg, route intravenous; details: in vivo; method in brief: as §1
[8] = AUC in NMRI mouse at 0.2 mg/kg, iv; format: ADME, organism-based; design: dose 0.2 mg/kg, route intravenous; details: plasma; method in brief: as §1
[9] = Half life in NMRI mouse at 0.2 mg/kg, iv; format: ADME, organism-based; design: dose 0.2 mg/kg, route intravenous; details: in vivo; method in brief: as §1
[10] = Tmax in NMRI mouse at 0.5 mg/kg, po; format: ADME, organism-based; design: dose 0.5 mg/kg, route oral; details: in vivo; method in brief: as §1
[11] = AUC in NMRI mouse at 0.5 mg/kg, po; format: ADME, organism-based; design: dose 0.5 mg/kg, route oral; details: plasma; method in brief: as §1
[12] = Oral bioavailability in NMRI mouse at 0.5 mg/kg; format: ADME, organism-based; details: in vivo
[13] = target: T1, Poly [ADP-ribose] polymerase tankyrase-1 (Homo sapiens, UniProt O95271); assay: Inhibition of GST-tagged TNKS1 (1023 to 1327 aa) (unknown origin) after 90 mins by HTRF assay
T1 sequence (O95271 whole entry): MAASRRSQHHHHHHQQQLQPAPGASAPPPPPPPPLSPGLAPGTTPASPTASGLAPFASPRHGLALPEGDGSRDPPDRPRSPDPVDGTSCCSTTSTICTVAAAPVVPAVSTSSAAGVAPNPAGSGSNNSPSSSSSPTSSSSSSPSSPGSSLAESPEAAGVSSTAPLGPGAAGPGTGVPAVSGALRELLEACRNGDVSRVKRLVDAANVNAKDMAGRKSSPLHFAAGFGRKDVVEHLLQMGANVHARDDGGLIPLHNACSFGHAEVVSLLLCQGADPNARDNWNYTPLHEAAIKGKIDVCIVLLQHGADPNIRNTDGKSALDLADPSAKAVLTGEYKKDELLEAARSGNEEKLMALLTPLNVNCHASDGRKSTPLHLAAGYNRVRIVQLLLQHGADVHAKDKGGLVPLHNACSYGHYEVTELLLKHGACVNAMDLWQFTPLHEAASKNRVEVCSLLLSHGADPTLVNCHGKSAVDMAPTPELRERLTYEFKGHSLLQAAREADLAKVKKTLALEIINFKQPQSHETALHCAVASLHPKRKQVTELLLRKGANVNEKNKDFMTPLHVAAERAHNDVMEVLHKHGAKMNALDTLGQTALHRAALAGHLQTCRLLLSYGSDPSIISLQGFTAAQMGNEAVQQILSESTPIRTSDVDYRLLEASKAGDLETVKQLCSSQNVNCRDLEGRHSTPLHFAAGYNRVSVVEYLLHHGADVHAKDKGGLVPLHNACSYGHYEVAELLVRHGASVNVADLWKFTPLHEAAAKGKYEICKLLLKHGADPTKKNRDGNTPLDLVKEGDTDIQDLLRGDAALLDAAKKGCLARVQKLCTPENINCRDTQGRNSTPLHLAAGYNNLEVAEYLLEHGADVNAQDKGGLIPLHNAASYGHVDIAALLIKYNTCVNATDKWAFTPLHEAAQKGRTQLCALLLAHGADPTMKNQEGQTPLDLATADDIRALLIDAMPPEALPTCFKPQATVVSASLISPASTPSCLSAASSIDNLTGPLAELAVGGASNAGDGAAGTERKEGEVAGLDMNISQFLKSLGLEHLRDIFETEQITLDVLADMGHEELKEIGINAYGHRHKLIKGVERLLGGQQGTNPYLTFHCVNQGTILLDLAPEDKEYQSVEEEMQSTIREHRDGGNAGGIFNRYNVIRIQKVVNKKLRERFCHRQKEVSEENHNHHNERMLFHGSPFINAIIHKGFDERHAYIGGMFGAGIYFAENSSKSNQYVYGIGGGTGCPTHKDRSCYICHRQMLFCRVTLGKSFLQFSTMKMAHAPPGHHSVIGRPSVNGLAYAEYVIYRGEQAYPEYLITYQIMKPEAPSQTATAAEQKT

[14] = target: T2, Poly [ADP-ribose] polymerase tankyrase-2 (Homo sapiens, UniProt Q9H2K2); assay: Inhibition of GST-tagged TNKS2 (873 to 1166 aa) (unknown origin) after 90 mins by HTRF assay
T2 sequence (Q9H2K2 whole entry): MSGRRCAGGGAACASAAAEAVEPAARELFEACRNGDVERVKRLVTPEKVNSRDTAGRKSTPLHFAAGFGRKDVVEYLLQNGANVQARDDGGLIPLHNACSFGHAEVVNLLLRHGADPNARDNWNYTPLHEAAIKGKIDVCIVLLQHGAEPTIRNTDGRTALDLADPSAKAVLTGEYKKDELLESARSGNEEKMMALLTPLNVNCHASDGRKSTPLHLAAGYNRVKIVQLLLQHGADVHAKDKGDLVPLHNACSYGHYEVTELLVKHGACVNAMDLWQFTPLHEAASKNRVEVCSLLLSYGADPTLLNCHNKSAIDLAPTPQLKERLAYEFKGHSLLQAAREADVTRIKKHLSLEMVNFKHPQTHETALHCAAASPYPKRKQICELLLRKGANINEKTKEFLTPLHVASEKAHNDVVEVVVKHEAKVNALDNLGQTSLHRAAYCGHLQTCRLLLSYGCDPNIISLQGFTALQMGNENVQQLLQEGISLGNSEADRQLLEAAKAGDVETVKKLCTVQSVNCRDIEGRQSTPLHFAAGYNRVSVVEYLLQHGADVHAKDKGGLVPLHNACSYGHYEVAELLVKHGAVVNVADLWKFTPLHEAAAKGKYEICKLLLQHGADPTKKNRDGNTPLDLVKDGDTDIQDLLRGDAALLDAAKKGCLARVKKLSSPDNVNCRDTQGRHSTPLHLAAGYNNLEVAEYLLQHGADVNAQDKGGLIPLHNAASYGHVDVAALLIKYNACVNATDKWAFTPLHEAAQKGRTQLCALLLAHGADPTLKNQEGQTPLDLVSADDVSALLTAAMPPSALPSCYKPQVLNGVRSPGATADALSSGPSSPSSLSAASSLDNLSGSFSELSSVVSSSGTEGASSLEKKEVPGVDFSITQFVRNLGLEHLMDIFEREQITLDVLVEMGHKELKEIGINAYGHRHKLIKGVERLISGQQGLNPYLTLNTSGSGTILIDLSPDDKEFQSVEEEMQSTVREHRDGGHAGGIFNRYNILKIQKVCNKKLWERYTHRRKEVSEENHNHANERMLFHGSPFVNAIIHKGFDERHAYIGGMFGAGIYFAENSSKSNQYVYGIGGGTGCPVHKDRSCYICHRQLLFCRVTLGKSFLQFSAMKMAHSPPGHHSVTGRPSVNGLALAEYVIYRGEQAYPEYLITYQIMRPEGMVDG

[15] = Kinetic solubility of the compound in phosphate buffer at pH 7.4; format: physicochemical
[16] = Thermodynamic aqueous solubility of the compound in phosphate buffer at pH 7.4; format: physicochemical
Method in brief: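 Kinetic and thermodynamic aqueous solubilities were measured in phosphate buffer at pH 7.4.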

[17] = target: Cytochrome P450 2C9 (Homo sapiens, UniProt P11712); assay: Inhibition of CYP2C9 (unknown origin); format: ADME
[18] = target: Cytochrome P450 3A4 (Homo sapiens, UniProt P08684); assay: Inhibition of CYP3A4 (unknown origin); format: ADME
Chain of Cytochrome P450 3A4 (P08684 whole entry): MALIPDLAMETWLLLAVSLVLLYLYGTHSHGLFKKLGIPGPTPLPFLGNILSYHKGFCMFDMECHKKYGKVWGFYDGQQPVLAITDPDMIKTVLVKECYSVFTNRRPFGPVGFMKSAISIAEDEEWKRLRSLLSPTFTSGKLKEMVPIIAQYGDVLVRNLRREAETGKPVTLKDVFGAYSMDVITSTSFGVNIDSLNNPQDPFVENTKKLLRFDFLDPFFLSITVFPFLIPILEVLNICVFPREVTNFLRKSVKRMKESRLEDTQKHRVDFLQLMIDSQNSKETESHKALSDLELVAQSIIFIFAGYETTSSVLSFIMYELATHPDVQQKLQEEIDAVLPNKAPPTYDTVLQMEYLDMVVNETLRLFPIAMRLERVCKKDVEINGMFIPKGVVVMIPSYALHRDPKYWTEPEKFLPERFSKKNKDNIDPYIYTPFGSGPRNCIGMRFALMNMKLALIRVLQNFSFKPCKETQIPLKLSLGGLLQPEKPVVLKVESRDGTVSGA

Chain of Cytochrome P450 2C9 (P11712 whole entry): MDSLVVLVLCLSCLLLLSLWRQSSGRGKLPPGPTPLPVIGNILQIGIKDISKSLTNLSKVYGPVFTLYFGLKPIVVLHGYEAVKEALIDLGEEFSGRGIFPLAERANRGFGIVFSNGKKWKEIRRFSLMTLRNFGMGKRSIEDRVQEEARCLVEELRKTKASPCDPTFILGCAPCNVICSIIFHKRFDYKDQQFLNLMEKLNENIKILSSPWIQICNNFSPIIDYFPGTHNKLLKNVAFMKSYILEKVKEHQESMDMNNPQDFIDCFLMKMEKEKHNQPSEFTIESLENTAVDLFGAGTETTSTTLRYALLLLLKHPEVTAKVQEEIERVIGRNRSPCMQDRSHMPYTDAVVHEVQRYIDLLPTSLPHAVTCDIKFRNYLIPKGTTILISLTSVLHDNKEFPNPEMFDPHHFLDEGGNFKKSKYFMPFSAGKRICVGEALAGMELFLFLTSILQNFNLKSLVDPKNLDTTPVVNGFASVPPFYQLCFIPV

Molecule O=C1NCCC12CCN(c1c(Cl)cncc1-c1ccc(N3CCOCC3)cc1)CC2 has a metabolised at 0.5 h, 10 µM [1] of 20%, a metabolised at 0.5 h, 10 µM [2] of 29% and an IC50 [3] of 30 nM. It also gave a Papp [4] of 37 ×10⁻⁶ cm/s, a clearance [5] of 65 mL/min/kg and a Vd [6] of 1.44 L/kg. The Tmax [7] was 6 min, the AUC [8] was 50.8 ng·h/mL and the half-life [9] was 18.6 min. The Tmax [10] was 15 min, the AUC [11] was 7.4 ng·h/mL and the bioavailability [12] was 6%. The IC50 [13] was 19000 nM, the IC50 [14] was 16000 nM and the Kinetic_solubility [15] was 164 µM. The Therm_solubility [16] was 17 µg/mL, the IC50 [17] was 2900 nM and the IC50 [18] was 2100 nM.

Reference: ChEMBL document CHEMBL3407438, “Discovery of potent, orally bioavailable, small-molecule inhibitors of WNT signaling from a cell-based pathway screen” (J Med Chem, 2015)
